Experimental data as given in ChEMBL document CHEMBL1287673, “Neo-tanshinlactone inspired synthesis, in vitro evaluation of novel substituted benzocoumarin derivatives as potent anti-breast cancer agents” (Bioorg Med Chem Lett, 2010).
pIC50: −log10 of the molar value. The source made the active and inactive calls. The rule behind the calls is not given here.

Columns and labels:
MCF7 [1] = assay: Anticancer activity against human MCF7 cells expressing estrogen receptor by MTT assay; assay type: functional, cell-based
[2] = Cytotoxicity activity against Sprague-Dawley rat osteoblast cells at 10 uM by MTT assay; assay type: cell-based
In short: (§1)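 Primary osteoblasts, 3 × 10³ cells/well, treated with 10 or 20 µM compound; viability and cell number read by MTT; n = 9.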

[3] = Cytotoxicity activity against Sprague-Dawley rat osteoblast cells at 20 uM by MTT assay; assay type: cell-based; in short: as §1
MCF7 [4] = assay: Cytotoxicity against human MCF7 cells expressing estrogen receptor assessed as loss of cell viability at 10 uM after 16 hrs by MTT assay; assay type: functional, cell-based
In short: (§2)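 1 × 10⁵ MCF-7 cells at 70–80% confluence exposed 16 h to increasing compound concentrations; growth inhibition read by MTT as percent (Total/Control); tamoxifen positive control; n = 9.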

MCF7 [5] = assay: Cell cycle arrest in human MCF7 cells expressing estrogen receptor assessed as accumulation at G1/G0 phase at 10 uM after 24 hrs using propidium iodide staining by flow cytometry; assay type: functional, cell-based
In short: (§3)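 MCF-7, 5 × 10⁵ cells/well at 70–80% confluence, serum-starved, then 10 µM compound for 24 h in phenol red-free medium. Cells fixed in 70% ethanol, rehydrated in PBS, and stained with PI (50 µg/ml) plus ribonuclease A (100 µg/ml). Flow cytometry gives % of cells in each cycle phase.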

MCF7 [6] = assay: Induction of apoptosis in human MCF7 cells expressing estrogen receptor assessed as presence of apoptotic body at 10 uM after 18 hrs by Hoechst 33342 staining; assay type: functional, cell-based
In short: (§4)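 MCF-7 at 70–80% confluence given 10 µM compound for 18 h in complete growth medium, then Hoechst 33342 stained and imaged with a ×40 objective. Apoptotic nuclei scored by shape and intensity and normalized to control; tamoxifen positive control.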

MCF7 [7] = assay: Induction of apoptosis in human MCF7 cells expressing estrogen receptor assessed as cytoplasmic condensation at 10 uM after 18 hrs by Hoechst 33342 staining; assay type: functional, cell-based; in short: as §4
MCF7 [8] = assay: Induction of apoptosis in human MCF7 cells expressing estrogen receptor assessed as presence of nuclear fragmentation at 10 uM after 18 hrs by Hoechst 33342 staining; assay type: functional, cell-based; in short: as §4
MCF7 [9] = assay: Induction of apoptosis in human MCF7 cells expressing estrogen receptor at 10 uM after 24 hrs using annexin-V FITC and propidium iodide staining by flow cytometry; assay type: functional, cell-based
In short: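 MCF-7 (5 × 10⁵ cells) at 70–80% confluence held 24 h in DMEM/10% FBS with or without 10 µM compound. Harvested, stained with Annexin-V-FITC and PI, and read by flow cytometry as % apoptotic (Annexin-positive/PI-negative) and necrotic (PI-positive) cells.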

MCF7 [10] = assay: Induction of apoptosis in human MCF7 cells expressing estrogen receptor assessed as increase in caspase activity at 10 uM after 16 hrs; assay type: functional, cell-based
In short: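 1 × 10⁴ MCF-7 cells/well at 70–80% confluence grown 16 h, then 10 µM compound for 16 h. General (homogeneous) caspase activity read fluorometrically, excitation 465 nm, emission 520 nm; compared with negative control.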

MCF7 [11] = assay: Cytotoxicity against human MCF7 cells expressing estrogen receptor assessed as loss of cell viability after 16 hrs by MTT assay; assay type: functional, cell-based; in short: as §2
MCF7 [12] = assay: Cell cycle arrest in human MCF7 cells expressing estrogen receptor assessed as accumulation at G2 phase at 10 uM after 24 hrs using propidium iodide staining by flow cytometry; assay type: functional, cell-based; in short: as §3
MCF7 [13] = assay: Cytotoxicity against human MCF7 cells expressing estrogen receptor assessed as loss of cell viability at 20 uM after 16 hrs by MTT assay; assay type: functional, cell-based; in short: as §2

| pIC50 (MCF7 [1]) | Compound | other results |
| --- | --- | --- |
| 5.42 | CN/C=C1/C=C(C=O)c2c(ccc3c(C)cc(=O)oc23)C1=O | Activity [2]: Non-toxic; Activity [3]: Non-toxic; Activity (MCF7 [4]): Toxic; Activity (MCF7 [5]): Active; Activity (MCF7 [6]): Active; Activity (MCF7 [7]): Active; Activity (MCF7 [8]): Active; Activity (MCF7 [9]): Active; Activity (MCF7 [10]): Active; Activity (MCF7 [11]): Dose-dependent effect |
| < 4.00 | Cc1ccc(C(=O)/C=C/C2=CC(=C/NC(C)(C)C)/C(=O)c3ccc4c(C)cc(=O)oc4c32)c(C)c1 |  |
| 5.19 | CCCCN/C=C1/C=C(C=O)c2c(ccc3c(C)cc(=O)oc23)C1=O | Activity [2]: Non-toxic; Activity [3]: Non-toxic; Activity (MCF7 [6]): Active; Activity (MCF7 [7]): Active; Activity (MCF7 [8]): Active; Activity (MCF7 [10]): Active; Activity (MCF7 [11]): Dose-dependent effect; Activity (MCF7 [12]): Active |
| < 4.00 | CCCCN/C=C1C=C(/C=C/C(=O)c2ccc(C)cc2C)c2c(ccc3c(C)cc(=O)oc23)C/1=O |  |
| < 4.00 | COc1ccc(C(=O)/C=C/c2cc(C=O)c(O)c3ccc4c(C)cc(=O)oc4c23)cc1 |  |
| 4.70 | Cc1cc(=O)oc2c3c(ccc12)C(=O)/C(=C\NC(C)(C)C)C=C3C=O |  |
| < 4.00 | Cc1cc(=O)oc2c1ccc1c(O)c(C=O)cc(/C=C/C(=O)c3ccccc3)c12 |  |
| < 4.00 | COc1ccc(C(=O)/C=C/C2=CC(=C/NC(C)(C)C)/C(=O)c3ccc4c(C)cc(=O)oc4c32)cc1 |  |
| 4.01 | Cc1ccc(C(=O)/C=C/C2=CC(=C/NC(C)(C)C)/C(=O)c3ccc4c(C)cc(=O)oc4c32)cc1 |  |
| < 4.00 | COc1ccc(C(=O)/C=C/C2=CC(=C/NC(C)C)/C(=O)c3ccc4c(C)cc(=O)oc4c32)cc1 |  |
| 4.00 | CCCCN/C=C1C=C(/C=C/C(=O)c2ccccc2)c2c(ccc3c(C)cc(=O)oc23)C/1=O |  |
| 4.49 | Cc1cc(=O)oc2c3c(ccc12)C(=O)/C(=C\NC(C)C)C=C3/C=C/C(=O)c1ccc(O)cc1 |  |
| < 4.00 | CCCCCCCN/C=C1/C=C(C=O)c2c(ccc3c(C)cc(=O)oc23)C1=O |  |
| < 4.00 | Cc1cc(=O)oc2c3c(ccc12)C(=O)/C(=C\NC(C)C)C=C3/C=C/C(=O)c1ccccc1 |  |
| < 4.00 | Cc1cc(=O)oc2c1ccc1c(O)c(C=O)cc(C=O)c12 |  |
| 4.46 | Cc1ccc(C(=O)/C=C/C2=CC(=C/NC(C)C)/C(=O)c3ccc4c(C)cc(=O)oc4c32)c(C)c1 |  |
| 4.04 | Cc1cc(=O)oc2c3c(ccc12)C(=O)/C(=C\NC(C)(C)C)C=C3/C=C/C(=O)c1ccccc1 |  |
| < 4.00 | CCN/C=C1C=C(/C=C/C(=O)c2ccc(C)cc2C)c2c(ccc3c(C)cc(=O)oc23)C/1=O |  |

| pIC50 (MCF7 [1]) | Compound | other results |
| --- | --- | --- |
| 4.40 | CCCCN/C=C1C=C(/C=C/C(=O)c2ccc(O)cc2)c2c(ccc3c(C)cc(=O)oc23)C/1=O |  |
| 5.10 | CCCN/C=C1/C=C(C=O)c2c(ccc3c(C)cc(=O)oc23)C1=O | Activity [2]: Non-toxic; Activity [3]: Non-toxic; Activity (MCF7 [13]): Toxic; Activity (MCF7 [5]): Active; Activity (MCF7 [6]): Active; Activity (MCF7 [7]): Active; Activity (MCF7 [8]): Active; Activity (MCF7 [10]): Active; Activity (MCF7 [11]): Dose-dependent effect |
| 4.06 | CCN/C=C1C=C(/C=C/C(=O)c2ccccc2)c2c(ccc3c(C)cc(=O)oc23)C/1=O |  |
| 3.89 | Cc1cc(=O)oc2c3c(ccc12)C(=O)/C(=C\NC(C)C)C=C3C=O |  |
| < 4.00 | CCN/C=C1C=C(/C=C/C(=O)c2ccc(C)cc2)c2c(ccc3c(C)cc(=O)oc23)C/1=O |  |
| 4.52 | CCN/C=C1C=C(/C=C/C(=O)c2ccc(OC)cc2)c2c(ccc3c(C)cc(=O)oc23)C/1=O |  |
| < 4.00 | Cc1cc(=O)oc2c1ccc1c(O)cccc12 |  |
| 4.68 | Cc1ccc(C(=O)/C=C/C2=CC(=C/NC(C)C)/C(=O)c3ccc4c(C)cc(=O)oc4c32)cc1 |  |
| 4.07 | CCN/C=C1C=C(/C=C/C(=O)c2ccc(O)cc2)c2c(ccc3c(C)cc(=O)oc23)C/1=O |  |
| < 4.00 | CCCCN/C=C1C=C(/C=C/C(=O)c2ccc(C)cc2)c2c(ccc3c(C)cc(=O)oc23)C/1=O |  |
| < 4.00 | Cc1cc(=O)oc2c1ccc1c(O)c(C=O)cc(/C=C/C(=O)c3ccc(O)cc3)c12 |  |
| 4.93 | CC/C(=C(\c1ccccc1)c1ccc(OCCN(C)C)cc1)c1ccccc1 [TAMOXIFEN] |  |
| < 4.00 | Cc1ccc(C(=O)/C=C/c2cc(C=O)c(O)c3ccc4c(C)cc(=O)oc4c23)cc1 |  |
| < 4.00 | Cc1cc(=O)oc2c3c(ccc12)C(=O)/C(=C\NCCN1CCOCC1)C=C3C=O |  |
| < 4.00 | CCN/C=C1/C=C(C=O)c2c(ccc3c(C)cc(=O)oc23)C1=O |  |
| < 4.00 | Cc1cc(=O)oc2c3c(ccc12)C(=O)/C(=C\NC(C)(C)C)C=C3/C=C/C(=O)c1ccc(O)cc1 |  |
| < 4.00 | Cc1ccc(C(=O)/C=C/c2cc(C=O)c(O)c3ccc4c(C)cc(=O)oc4c23)c(C)c1 |  |
| 4.04 | CCCCN/C=C1C=C(/C=C/C(=O)c2ccc(OC)cc2)c2c(ccc3c(C)cc(=O)oc23)C/1=O |  |
